In ChEMBL document CHEMBL4130456 (ACS Med Chem Lett, 2017):
Values after ≈ are worked out from the molar mass of the structure shown. Active and inactive are the calls of the source. The rule behind the calls is not given here.

Assays:
Cynomolgus monkey = assay: Dose normalized AUC in cynomolgus monkey at 0.1 mg/kg, iv by RP-HPLC analysis; format: ADME, organism-based, Macaca fascicularis; conditions: in vivo
Mus musculus [1] = assay: Toxicity in C57BL/6J mouse ozone-induced lung inflammation model at 10 to 100 mg/kg, po; format: organism-based; conditions: in vivo
In short: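 Mice with ozone-induced lung inflammation got repeated doses. Tolerability was judged by overt signs of toxicity during the multi-dose study. Efficacy endpoints were BAL neutrophil and macrophage counts and BAL serum albumin as a measure of plasma leakage.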

[2] = Equilibrium solubility of the compound at pH 6.8 by LC-MS/MS analysis; format: physicochemical; conditions: buffer
In short: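 High-throughput equilibrium solubility at pH 6.8, reported in mM.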

Mus musculus [3] = assay: Antiinflammatory activity in po dosed C57BL/6J mouse ozone-induced lung inflammation model assessed as reduction in macrophage numbers in bronchoalveolar lavage pretreated for 1 hr followed by ozone exposure for 4 hrs and subsequent redosing measured after 24 hrs by Diff-quick staining based assay; format: functional
In short: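 Mouse ozone-induced lung inflammation. Inflammatory cells are counted in bronchoalveolar lavage (neutrophils, macrophages) across several doses. ED50 is derived from the dose–response.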

[4] = Volume of distribution at steady state in cynomolgus monkey at 0.1 mg/kg, iv by RP-HPLC analysis; format: ADME, organism-based, Macaca fascicularis; conditions: in vivo, read-out: Vdss
[5] = Terminal half life in cynomolgus monkey at 0.1 mg/kg, iv by RP-HPLC analysis; format: ADME, organism-based, Macaca fascicularis; conditions: in vivo, read-out: beta t1/2 (converted)
[6] = Tmax in Beagle dog at 0.3 mg/kg, po by RP-HPLC analysis; format: ADME, organism-based, Canis lupus familiaris; conditions: in vivo
Rattus norvegicus [7] = assay: (§1) Antiarthritic activity in Lewis rat type-2 collagen-induced arthritis model assessed as reduction in IgG antibodies at 3 to 10 mg/kg, po bid administered prior to disease onset for 19 days starting from 5 days post type-2 collagen-induction measured post last dose by ELISA; format: functional, organism-based
In short: (§2)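 Rat collagen-induced arthritis, prophylactic regimen: dosing starts before disease onset, b.i.d. Readouts are anti-rat collagen antibodies, paw swelling, and histology (inflammatory cell infiltration, proteoglycan loss, joint erosion).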

Rattus norvegicus [8] = assay: Dose normalized Cmax in Sprague-Dawley rat at 3 mg/kg, po by RP-HPLC analysis; format: ADME, organism-based; conditions: in vivo
[9] = biological target: 3',5'-cyclic-AMP phosphodiesterase 4D (Homo sapiens, UniProt Q08499); assay: Inhibition of recombinant human PDE4D
Canis familiaris = assay: Dose normalized Cmax in Beagle dog at 0.3 mg/kg, po by RP-HPLC analysis; format: ADME, organism-based, Canis lupus familiaris; conditions: in vivo
Rattus norvegicus [10] = assay: Toxicity in Lewis rat type-2 collagen-induced arthritis model at 3 to 10 mg/kg, po bid; format: organism-based; conditions: in vivo
In short: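 Rat collagen-induced arthritis, dosed b.i.d. either prophylactically (before disease onset) or therapeutically (once paw swelling was evident). Tolerability was judged by overt signs of toxicity across the multi-dose study. Disease endpoints were anti-rat collagen antibodies, paw swelling, inflammatory cell infiltration, proteoglycan loss and joint erosion.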

Rattus norvegicus [11] = assay: Dose normalized AUC in Sprague-Dawley rat at 3 mg/kg, po by RP-HPLC analysis; format: ADME, organism-based; conditions: in vivo
[12] = biological target: Serine/threonine-protein kinase mTOR (Homo sapiens, UniProt P42345); assay: Inhibition of recombinant mTOR (unknown origin) using 4EBP1 as substrate by TR-FRET assay
[13] = Tmax in Sprague-Dawley rat at 3 mg/kg, po by RP-HPLC analysis; format: ADME, organism-based; conditions: in vivo
[14] = Volume of distribution at steady state in Beagle dog at 0.1 mg/kg, iv by RP-HPLC analysis; format: ADME, organism-based, Canis lupus familiaris; conditions: in vivo, read-out: Vdss
[15] = biological target: DNA-dependent protein kinase catalytic subunit (Homo sapiens, UniProt P78527); assay: Inhibition of DNA-PK (unknown origin) using peptide substrate assessed as reduction in incorporation of radioactive 33p into substrate by liquid scintillation counting method
[16] = biological target: 5-hydroxytryptamine receptor 2B (Homo sapiens, UniProt P41595); assay: Inhibition of 5-HT2B (unknown origin) by calcium flux assay; format: functional
In short: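 Part of a 50-target safety panel covering GPCRs, ion channels and transporters.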

Mus musculus [17] = assay: Toxicity in mouse assessed as effect on insulin homeostasis up to 100 mg/kg, po bid; format: organism-based; conditions: in vivo
[18] = biological target: Phosphatidylinositol 4,5-bisphosphate 3-kinase catalytic subunit gamma isoform (Homo sapiens, UniProt P48736); assay: Inhibition of PI3Kgamma (unknown origin) using phosphatidyl inositol as substrate measured after 30 mins by Alexa Fluor647-labelled ADP tracer based TR-FRET assay
[19] = Terminal half life in Beagle dog at 0.1 mg/kg, iv by RP-HPLC analysis; format: ADME, organism-based, Canis lupus familiaris; conditions: in vivo, read-out: beta t1/2 (converted)
[20] = Protein binding in Lewis rat plasma; format: ADME, cell-free; conditions: read-out: PPB (converted)
[21] = Oral bioavailability in Beagle dog at 0.3 mg/kg by RP-HPLC analysis; format: ADME, organism-based, Canis lupus familiaris; conditions: in vivo
Rattus norvegicus [22] = assay: In-vivo inhibition of PI3Kdelta in po dosed sheep RBC-sensitized OFA-rat assessed as reduction in antigen-specific antibody response to SRBC by measuring plaque formation treated for 4 days starting from day 1 of immunization by microscopic method; format: functional, organism-based
Rattus norvegicus [23] = assay: as §1, with “joint erosion” for “IgG antibodies”, “giemsa/safranin O staining based histopathological analysis” for “ELISA”; format: functional, organism-based; in short: as §2
Mus musculus [24] = assay: Effect on plasma leakage in C57BL/6J mouse ozone-induced lung inflammation model assessed as change in bronchoalveolar lavage serum albumin level at 10 to 100 mg/kg, po pretreated for 1 hr followed by ozone exposure for 4 hrs and subsequent redosing measured after 24 hrs by ELISA; format: functional, organism-based
In short: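 Mouse ozone-induced lung inflammation. Plasma leakage is measured as rise in serum albumin level in bronchoalveolar lavage fluid.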

[25] = Oral bioavailability in Sprague-Dawley rat at 30 mg/kg by RP-HPLC analysis; format: ADME, organism-based; conditions: in vivo
[26] = Inhibition of PI3Kdelta in 50% rat blood assessed as reduction in anti-IgM stimulated CD86 expression pretreated for 1 hr followed by anti-IgM stimulation after 24 hrs by flow cytometric analysis
In short: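 Rat 50% whole blood; B cells stimulated with anti-IgM/IL-4; readouts pAKT or CD86.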

Rattus norvegicus [27] = assay: In-vivo inhibition of PI3Kdelta in sheep RBC-sensitized OFA-rat assessed as reduction in antigen-specific antibody response to SRBC by measuring plaque formation at 30 mg/kg, po bid treated for 4 days starting from day 1 of immunization by microscopic method relative to control; format: functional

Sequence of DNA-dependent protein kinase catalytic subunit (P78527 whole entry): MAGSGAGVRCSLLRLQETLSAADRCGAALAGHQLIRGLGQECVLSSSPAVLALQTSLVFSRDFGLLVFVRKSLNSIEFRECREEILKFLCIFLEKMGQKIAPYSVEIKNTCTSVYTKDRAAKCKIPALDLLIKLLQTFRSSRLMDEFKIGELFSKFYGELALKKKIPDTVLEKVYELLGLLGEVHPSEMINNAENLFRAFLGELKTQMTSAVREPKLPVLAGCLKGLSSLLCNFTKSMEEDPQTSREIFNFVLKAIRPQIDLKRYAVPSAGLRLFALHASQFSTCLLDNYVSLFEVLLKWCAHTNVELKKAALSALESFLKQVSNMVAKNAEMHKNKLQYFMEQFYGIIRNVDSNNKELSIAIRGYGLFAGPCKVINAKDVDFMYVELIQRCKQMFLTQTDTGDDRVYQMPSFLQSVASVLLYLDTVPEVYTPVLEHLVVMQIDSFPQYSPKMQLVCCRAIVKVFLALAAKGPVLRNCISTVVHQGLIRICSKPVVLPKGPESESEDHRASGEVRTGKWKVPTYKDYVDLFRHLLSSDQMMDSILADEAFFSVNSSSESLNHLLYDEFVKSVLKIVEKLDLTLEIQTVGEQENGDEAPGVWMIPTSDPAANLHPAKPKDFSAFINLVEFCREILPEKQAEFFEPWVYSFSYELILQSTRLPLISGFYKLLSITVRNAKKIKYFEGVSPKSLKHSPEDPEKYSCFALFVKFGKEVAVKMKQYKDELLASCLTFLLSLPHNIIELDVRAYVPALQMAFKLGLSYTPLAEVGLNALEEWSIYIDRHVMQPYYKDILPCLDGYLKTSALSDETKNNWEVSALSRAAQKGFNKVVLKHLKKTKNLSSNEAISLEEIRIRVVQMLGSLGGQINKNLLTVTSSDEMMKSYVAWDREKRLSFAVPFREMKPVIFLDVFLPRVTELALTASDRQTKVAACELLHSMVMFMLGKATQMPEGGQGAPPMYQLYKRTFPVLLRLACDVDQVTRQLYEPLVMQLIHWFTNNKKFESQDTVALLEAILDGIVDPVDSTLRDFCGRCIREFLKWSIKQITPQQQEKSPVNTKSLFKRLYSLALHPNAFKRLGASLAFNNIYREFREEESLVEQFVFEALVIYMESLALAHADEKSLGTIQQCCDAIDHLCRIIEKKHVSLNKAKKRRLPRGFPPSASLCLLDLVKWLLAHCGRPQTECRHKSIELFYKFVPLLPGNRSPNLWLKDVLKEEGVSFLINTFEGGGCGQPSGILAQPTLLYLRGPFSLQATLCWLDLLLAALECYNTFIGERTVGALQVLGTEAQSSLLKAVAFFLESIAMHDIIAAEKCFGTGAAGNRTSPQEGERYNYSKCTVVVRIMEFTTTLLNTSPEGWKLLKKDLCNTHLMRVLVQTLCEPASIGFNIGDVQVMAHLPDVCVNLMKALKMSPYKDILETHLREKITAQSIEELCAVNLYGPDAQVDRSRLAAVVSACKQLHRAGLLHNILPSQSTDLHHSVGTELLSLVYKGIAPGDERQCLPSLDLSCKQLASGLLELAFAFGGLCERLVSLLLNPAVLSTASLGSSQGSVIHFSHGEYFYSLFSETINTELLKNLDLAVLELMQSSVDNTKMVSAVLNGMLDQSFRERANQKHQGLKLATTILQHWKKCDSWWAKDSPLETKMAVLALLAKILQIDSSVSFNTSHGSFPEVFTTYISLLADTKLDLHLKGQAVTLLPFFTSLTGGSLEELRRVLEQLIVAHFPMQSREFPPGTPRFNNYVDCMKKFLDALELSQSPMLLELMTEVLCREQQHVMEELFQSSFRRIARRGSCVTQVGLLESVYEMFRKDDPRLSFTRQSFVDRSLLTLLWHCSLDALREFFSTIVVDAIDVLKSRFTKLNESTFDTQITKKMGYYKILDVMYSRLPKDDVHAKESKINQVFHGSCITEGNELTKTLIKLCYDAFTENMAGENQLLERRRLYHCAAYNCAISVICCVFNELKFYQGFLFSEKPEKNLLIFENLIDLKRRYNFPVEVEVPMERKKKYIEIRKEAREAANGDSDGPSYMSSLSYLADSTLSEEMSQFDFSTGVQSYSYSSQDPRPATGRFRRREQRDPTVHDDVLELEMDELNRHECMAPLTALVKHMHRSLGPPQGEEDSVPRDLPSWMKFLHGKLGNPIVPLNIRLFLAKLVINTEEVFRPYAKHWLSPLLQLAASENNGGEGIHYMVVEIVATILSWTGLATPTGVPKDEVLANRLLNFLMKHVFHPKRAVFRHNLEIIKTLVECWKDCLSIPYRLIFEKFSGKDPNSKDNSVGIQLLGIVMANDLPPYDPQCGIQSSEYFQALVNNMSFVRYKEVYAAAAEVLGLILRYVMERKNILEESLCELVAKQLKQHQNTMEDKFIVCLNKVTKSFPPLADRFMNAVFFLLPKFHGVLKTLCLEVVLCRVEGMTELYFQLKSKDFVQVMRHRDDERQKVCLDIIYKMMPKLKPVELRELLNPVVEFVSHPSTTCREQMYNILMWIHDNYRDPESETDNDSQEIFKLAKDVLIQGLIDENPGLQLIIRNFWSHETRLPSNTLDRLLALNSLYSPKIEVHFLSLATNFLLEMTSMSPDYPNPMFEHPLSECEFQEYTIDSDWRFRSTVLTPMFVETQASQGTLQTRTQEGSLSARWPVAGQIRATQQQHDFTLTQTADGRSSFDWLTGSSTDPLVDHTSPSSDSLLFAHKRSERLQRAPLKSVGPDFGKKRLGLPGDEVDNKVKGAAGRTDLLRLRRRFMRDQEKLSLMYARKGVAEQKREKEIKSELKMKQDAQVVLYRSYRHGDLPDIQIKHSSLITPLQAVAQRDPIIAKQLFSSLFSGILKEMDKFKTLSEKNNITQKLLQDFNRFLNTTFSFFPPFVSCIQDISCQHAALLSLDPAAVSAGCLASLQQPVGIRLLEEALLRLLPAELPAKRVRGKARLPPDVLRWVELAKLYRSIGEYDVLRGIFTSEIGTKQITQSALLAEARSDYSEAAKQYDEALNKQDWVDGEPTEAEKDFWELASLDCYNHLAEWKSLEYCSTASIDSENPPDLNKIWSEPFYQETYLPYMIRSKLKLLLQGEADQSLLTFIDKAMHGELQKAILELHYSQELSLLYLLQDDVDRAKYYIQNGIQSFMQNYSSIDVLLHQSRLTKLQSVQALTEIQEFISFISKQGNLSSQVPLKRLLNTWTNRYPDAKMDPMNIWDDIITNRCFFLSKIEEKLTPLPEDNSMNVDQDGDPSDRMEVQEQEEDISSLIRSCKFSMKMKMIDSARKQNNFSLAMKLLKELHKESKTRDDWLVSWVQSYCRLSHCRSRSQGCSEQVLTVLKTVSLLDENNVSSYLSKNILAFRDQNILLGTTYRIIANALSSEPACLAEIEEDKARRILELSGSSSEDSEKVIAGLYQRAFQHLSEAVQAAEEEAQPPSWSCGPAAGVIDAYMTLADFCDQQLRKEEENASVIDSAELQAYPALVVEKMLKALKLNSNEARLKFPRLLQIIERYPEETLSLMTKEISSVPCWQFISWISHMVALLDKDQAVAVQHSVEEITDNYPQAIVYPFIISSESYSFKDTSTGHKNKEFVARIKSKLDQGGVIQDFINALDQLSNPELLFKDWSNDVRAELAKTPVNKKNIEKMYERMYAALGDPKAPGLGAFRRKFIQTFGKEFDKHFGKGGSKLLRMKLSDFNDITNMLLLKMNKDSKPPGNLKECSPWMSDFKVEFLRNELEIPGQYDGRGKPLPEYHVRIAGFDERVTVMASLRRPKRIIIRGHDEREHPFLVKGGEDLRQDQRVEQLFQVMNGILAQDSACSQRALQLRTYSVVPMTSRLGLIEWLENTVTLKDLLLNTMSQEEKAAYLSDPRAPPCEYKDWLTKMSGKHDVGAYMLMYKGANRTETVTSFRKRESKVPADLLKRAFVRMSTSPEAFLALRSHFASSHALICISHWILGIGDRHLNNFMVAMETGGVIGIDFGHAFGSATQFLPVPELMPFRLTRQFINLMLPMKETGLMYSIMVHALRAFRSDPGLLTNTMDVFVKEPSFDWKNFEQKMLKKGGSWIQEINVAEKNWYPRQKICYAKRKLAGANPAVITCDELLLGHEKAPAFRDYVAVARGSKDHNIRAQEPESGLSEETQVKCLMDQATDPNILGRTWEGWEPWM
Sequence of 3',5'-cyclic-AMP phosphodiesterase 4D (Q08499 whole entry): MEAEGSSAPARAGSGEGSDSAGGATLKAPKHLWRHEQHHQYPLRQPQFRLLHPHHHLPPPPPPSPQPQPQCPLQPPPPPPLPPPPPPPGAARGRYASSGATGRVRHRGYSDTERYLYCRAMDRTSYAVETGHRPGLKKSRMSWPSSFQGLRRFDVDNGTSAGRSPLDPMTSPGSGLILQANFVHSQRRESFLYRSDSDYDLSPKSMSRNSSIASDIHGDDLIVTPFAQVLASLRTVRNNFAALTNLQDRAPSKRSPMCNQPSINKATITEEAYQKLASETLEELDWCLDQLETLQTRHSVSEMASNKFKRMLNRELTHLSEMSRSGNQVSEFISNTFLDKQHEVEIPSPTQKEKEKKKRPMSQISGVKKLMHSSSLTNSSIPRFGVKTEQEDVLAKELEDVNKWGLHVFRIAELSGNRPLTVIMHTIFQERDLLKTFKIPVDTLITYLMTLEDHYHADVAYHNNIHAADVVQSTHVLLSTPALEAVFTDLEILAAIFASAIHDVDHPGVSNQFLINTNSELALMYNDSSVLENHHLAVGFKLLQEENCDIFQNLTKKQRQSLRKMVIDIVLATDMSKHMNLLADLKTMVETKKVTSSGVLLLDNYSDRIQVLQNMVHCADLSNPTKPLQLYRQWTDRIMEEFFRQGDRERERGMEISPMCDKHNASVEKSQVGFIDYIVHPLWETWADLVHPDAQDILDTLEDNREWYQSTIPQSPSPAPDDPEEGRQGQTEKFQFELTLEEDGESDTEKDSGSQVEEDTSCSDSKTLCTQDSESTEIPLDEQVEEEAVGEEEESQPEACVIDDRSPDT

AUC/dose (Cynomolgus monkey): 2250 nM·h | solubility thermodynamic [2]: 320 µM (≈ 144 µg/mL) | Vd [4]: 0.6 L/kg | half-life [5]: 42 min | Tmax [6]: 42 min | Cmax/dose (Rattus norvegicus [8]): 391 nM | IC50 [9]: 4700 nM | Cmax/dose (Canis familiaris): 3410 nM | AUC/dose (Rattus norvegicus [11]): 1165 nM·h | IC50 [12]: > 9100 nM | Tmax [13]: 24 min | Vd [14]: 0.3 L/kg | IC50 [15]: 880 nM | IC50 [16]: 7700 nM | IC50 [18]: 2230 nM | half-life [19]: 90 min | fraction unbound [20]: 0.06 | bioavailability [21]: 58% | bioavailability [25]: > 100% | IC50 [26]: 99 nM
SMILES: CCC(=O)N1CC[C@H](Nc2ncnc3c2CN(c2cnc(OC)c(C(F)(F)F)c2)CC3)C1 [LENIOLISIB]
Activity (Mus musculus [1]): Non-Toxic | Activity (Mus musculus [3]): Dose-dependent effect | ED50 (Mus musculus [3]): 40 mg/kg | Activity (Rattus norvegicus [7]): Active | Activity (Rattus norvegicus [10]): Non-Toxic | Activity (Mus musculus [17]): Non-Toxic | inhibition (Rattus norvegicus [22]): Dose-dependent effect | Activity (Rattus norvegicus [23]): Active | Activity (Mus musculus [24]): inactive | inhibition in vivo at 30 mg/kg (Rattus norvegicus [27]): 96%
